# This sample holds only a part of the variants without activity.
# B1: tRNA (parent)
# chain: GUUCCGUUGGCGUAAUGGUAACGCGUCUCCCUCCUAAGGAGAAGACUGCGGGUUCGAGUCCCGUACGGAACG
# Variants of: B1
# Assay: yeast fitness relative to wild type (ratio to wild type); higher = fitter; tRNA-Arg(CCU), competitive growth, 37 C, YPD
# Method in brief: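 Variants of the tRNA-Arg(CCU) gene, chemically synthesised with a 3% per-site mutation rate at 69 sites, were placed at the native genomic locus in Saccharomyces cerevisiae. The pooled strains were competed in YPD at 37°C for 24 hours in six parallel replicates. Gene amplicons from the start population and from each end population were read by 100-nucleotide paired-end sequencing. Darwinian fitness relative to wild type came from changes in genotype frequencies; genotypes needed ≥ 100 starting reads, and estimates < 0.5 were set to 0.5.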
row,Variant,yeast fitness
1,GUUCCGUUGGGGUAAUGGUUACGCGUCUCCCUCCUAAGGAGAAGACUGCGGGUUCAAGUUCCGUACGGAACG [C11G A20U G56A C60U],0.678
2,GUUCCGUUGGGGUAAUGGUAUCGCGUCUCCGUCCUAAGGAGAAGACUGCGGGUUCGAGUCCCGUACGGAACG [C11G A21U C31G],≤ 0.5
3,GUUCCGUUGGGGUAAUGGUAACGCGUCUCCCUCCUUUGGAGAAGACUGCGGGUUUGAGUCCCGUACGGAACG [C11G A36U A37U C55U],≤ 0.5
4,GUUCCGUUGGGGUAAUGGUUACGCGUCUCGCUCAUAAGGAGACGACUGCGGGUUCGAGUCCCGUACGGCACG [C11G A20U C30G C34A A43C A69C],0.76
5,GUUCCGUUGGGGUAAUGGUAACGCGUCUCCCUCCUAAGGAGAAGUCUGCAGGUUCGAGUCCCAAACGGAACG [C11G A45U G50A G63A U64A],0.668
6,GUUCCGUUGGGGUAAUGGUGACGUGUCUCCGUCCUAAGGAGAAGACUGCGGGUUCGAGUCCCGUACGGAACG [C11G A20G C24U C31G],≤ 0.5
7,GUUCCGUUGGGGUAAUGGUGACGCGUCUCCCUCCUAAGGAGAAGACUGCGGGCUCGAGUCCCGUACGGAACG [C11G A20G U53C],≤ 0.5
8,GUUCCGUUGGGGUAAUGGUUACGCGUCUCCCUCCUAACGAGAAGACUGCAGGUUCGAGUCCCGUACGGAACG [C11G A20U G38C G50A],0.569
9,GUUCCGUUGGGGUAAUGGUAACGCGUCUCCCUCCUUAGGAGAAGUCUGCGCGUUUGAGUCCCGUACGGAACG [C11G A36U A45U G51C C55U],≤ 0.5
10,GUUCCGUUGGGGUAAUGGUAACGCGUCUCCCUCCUAAGGAGUCGACUGCGGGUUAGAGUCCCGUAUGGAACG [C11G A42U A43C C55A C66U],≤ 0.5
11,GUUCCGUUGGGGUAAUGGUUACGACUCUCCCUCCUAAGGGGAAGACUGCGGGUUCGACUCCCGUACGGAACG [C11G A20U C24A G25C A40G G58C],≤ 0.5
12,GUUCCGUUGGGGUAAUGGUAUCGGGUCUCCCUCCUAAGGAGAAGACUGCGAGUUCGAGUCCCGUACGGAACG [C11G A21U C24G G51A],≤ 0.5
13,GUUCCGUUGGGGUAAUGGUAGCCCGUCUCACUCCUAAGGAGAAGACUGCGGGUUCGAGUCCCGUACGGAACG [C11G A21G G23C C30A],0.733
14,GUUCCGUUGGGGUAAUGGUAACGCGUCUCCCUCCUAAGGAGAAGGCUGUGGGUUAGAGUCCCGUACGGAACG [C11G A45G C49U C55A],≤ 0.5
15,GUUCCGUUGGGGUAAUGGUAUCGCGCCUCCCUCCUAAGGAGAAGACUGCGGGGUCGAGUCCCGUACGGAACG [C11G A21U U26C U53G],0.696
16,GUUCCGUUGGGGUAAUGGUAUCGCGUCUCCCUCCUAAGGUGAAGACUGCGGGUACGAGUCCCGUACGGAACG [C11G A21U A40U U54A],0.681
17,GUUCCGUUGGGGUAAUGGUGACGCGUCUCCCUCCUAAGGAGAAGACGGCGGGUUCGAGUCCCGUACGGAACG [C11G A20G U47G],≤ 0.5
18,GUUCCGUUGGGGUAAUGGUAACGCGUCUCCCUCCUAAGGAGUAGACUGGGGGUUCGACUCCCGUACGGUACG [C11G A42U C49G G58C A69U],≤ 0.5
19,GUUCCGUUGGGGUAAUGGUAACGCGUCUCCCUCCUUAGGAGAAGACUGCGGGUACGAGUCCCGCACGGUACG [C11G A36U U54A U64C A69U],≤ 0.5

row,Variant,yeast fitness
1,GUUCCGUUGGGGUAAUGGUAACGCGUCUCCCUCCUCAGGAGAUGACUGCGGGUUCGAGUCCCGUACGGAACG [C11G A36C A43U],≤ 0.5
2,GUUCCGUUGGGGUAAUGGUAACGCGUCUCCCUCCUAAGGGGAAGACUGCGGGUUCGAGUUCCGCACGGAACG [C11G A40G C60U U64C],≤ 0.5
3,GUUCCGUUGGGGUAAUGGUAACGCGUCUCCCUCCUCAGGAGAAGACUGCGGGUUCAAGUCCCGUGCGGAACG [C11G A36C G56A A65G],≤ 0.5
4,GUUCCGUUGGGGUAAUGGUAACGCGUCUCCCUCCUAUGGAGAAGACUGCGGGUUUGCGUCCCGUACGGAACG [C11G A37U C55U A57C],≤ 0.5
5,GUUCCGUUGGGGUAAUGGUACCGCGACUCCCUCUUAAGGAGAAGACUGCGGGUUCGAGUCCCGUACGGAACG [C11G A21C U26A C34U],≤ 0.5
6,GUUCCGUUGGGGUAAUGGUAACGCGUCUCCCUCCUAAGGGGAAGGCUGCGGAUUCGAGUCCCGUACGGAACG [C11G A40G A45G G52A],0.577
7,GUUCCGUUGGGGUAAUGGUAUCGCGUCUCCCUCCUAAGGAGAAGACUGCGCGUUCGAGUCCCGUACGGAACG [C11G A21U G51C],≤ 0.5
8,GUUCCGUUGGGGUAAUGGUAACGCGUCUCCCUCCUAAGGAGAAGCCCGCGGGUUCGAGUCUCGUACGGGACG [C11G A45C U47C C61U A69G],≤ 0.5
9,GUUCCGUUGGGGUAAUGGUUACGCGUCUCGCUCCUAAGGAGAAGACUGGGGGGUCGAGUCCCGUACGGAACG [C11G A20U C30G C49G U53G],0.571
10,GUUCCGUUGGGGUAAUGGUAGCGCGUCUCCCUCCUAACGACAAGACUGCGGGUUAGAGUCCCGUCCGGAACG [C11G A21G G38C G41C C55A A65C],0.525
11,GUUCCGUUGGGGUAAUGGUUACGCGUCUCCCUCCUAAGGAGAAGACUGCGGGUUCGAGUCCCGUACGGAACG [C11G A20U],0.692
12,GUUCCGUUGGGGUAAUGGUAACGCGUCUCCCUCCUAAGGAGAUGACUGCGGGUUCGAGUCCCGUACGGAACG [C11G A43U],0.726
13,GUUCCGUUGGGGUAAUGGUAACGCGUCUCCCUCCUAAGGAGAGGACUGCGGGUUCGAGUCCCGUACGGAACG [C11G A43G],0.641
14,GUUCCGUUGGGGUAAUGGUAACGCGUCUCCCUCCUAAGGAGACGAGUGCGGGUUCGAGUCCCGUACGGAACG [C11G A43C C46G],0.514
15,GUUCCGUUGGGGUAAUGGUUACGACUCUCCCUCCUAAGGAGAUGACUGCGGGUUCGAGUCCCGUACGGAACG [C11G A20U C24A G25C A43U],≤ 0.5
16,GUUCCGUUGGGGUAAUGGUACCGCGUCUCCCUCCUUAGGAGAAGACUGCGGGUUCGAGUCCCGUACGGAACG [C11G A21C A36U],0.511
17,GUUCCGUUGGGGUAAUGGUAACGCGUCUCCCUCCUGAGGAGAAGACUGCGGGUUCGAGUCCCGUACGGAACG [C11G A36G],0.692
18,GUUCCGUUGGGGUAAUGGUAACGCGUCUCCCUCCUUAGGAGAAGACUGCGGGUUCGAGUCCCGUACGGAACG [C11G A36U],≤ 0.5
